In series [1] the target is T1, Glucocorticoid receptor (Homo sapiens, UniProt P04150).
T1 sequence (P04150 whole entry): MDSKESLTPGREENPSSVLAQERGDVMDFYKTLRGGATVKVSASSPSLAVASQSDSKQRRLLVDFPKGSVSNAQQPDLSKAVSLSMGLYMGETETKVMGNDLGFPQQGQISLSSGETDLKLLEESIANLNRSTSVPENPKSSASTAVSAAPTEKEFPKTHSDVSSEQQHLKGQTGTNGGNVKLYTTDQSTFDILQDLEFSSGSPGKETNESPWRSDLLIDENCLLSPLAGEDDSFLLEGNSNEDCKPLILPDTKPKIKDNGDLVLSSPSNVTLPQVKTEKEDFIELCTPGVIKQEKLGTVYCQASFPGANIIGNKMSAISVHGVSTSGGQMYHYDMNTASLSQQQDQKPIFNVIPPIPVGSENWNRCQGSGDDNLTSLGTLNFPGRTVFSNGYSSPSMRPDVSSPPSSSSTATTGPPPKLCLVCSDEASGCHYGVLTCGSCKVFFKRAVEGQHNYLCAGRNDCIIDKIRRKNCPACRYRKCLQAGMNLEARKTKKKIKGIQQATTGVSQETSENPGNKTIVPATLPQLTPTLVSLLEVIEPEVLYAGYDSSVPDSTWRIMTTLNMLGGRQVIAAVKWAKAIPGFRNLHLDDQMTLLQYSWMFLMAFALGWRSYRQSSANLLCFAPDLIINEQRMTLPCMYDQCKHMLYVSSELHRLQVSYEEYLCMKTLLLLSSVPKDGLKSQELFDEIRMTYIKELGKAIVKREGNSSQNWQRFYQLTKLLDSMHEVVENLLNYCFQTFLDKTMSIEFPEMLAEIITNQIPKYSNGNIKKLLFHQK
The series can be described thus: Antagonist activity at glucocorticoid receptor in human HepG2 cells assessed as inhibition of dexamethasone-induced tyrosine amino transferase activity preincubated for 30 mins followed by dexamethasone addition measured after 20 hrs. The series is classed as cell-based.

Series [2] in a line: Cmax in monkey plasma at 20 mg/kg, po measured up to 24 hrs by LC/MS analysis. Conditions: rhesus monkey; call rule not given here. Also noted: dose 20 mg/kg, route oral. Type of series: ADME, organism-based, Macaca mulatta. The gist of the method:
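Monkey i.v./p.o. study: oral 20mg/kg in 10% DMSO, 0.1% Tween 80, 0.5% hydroxypropylmethylcellulose in water; i.v. dose 1mg/kg.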

Series [3] deals with T2, androgen receptor (Homo sapiens, UniProt P10275).
T2 sequence (P10275 whole entry): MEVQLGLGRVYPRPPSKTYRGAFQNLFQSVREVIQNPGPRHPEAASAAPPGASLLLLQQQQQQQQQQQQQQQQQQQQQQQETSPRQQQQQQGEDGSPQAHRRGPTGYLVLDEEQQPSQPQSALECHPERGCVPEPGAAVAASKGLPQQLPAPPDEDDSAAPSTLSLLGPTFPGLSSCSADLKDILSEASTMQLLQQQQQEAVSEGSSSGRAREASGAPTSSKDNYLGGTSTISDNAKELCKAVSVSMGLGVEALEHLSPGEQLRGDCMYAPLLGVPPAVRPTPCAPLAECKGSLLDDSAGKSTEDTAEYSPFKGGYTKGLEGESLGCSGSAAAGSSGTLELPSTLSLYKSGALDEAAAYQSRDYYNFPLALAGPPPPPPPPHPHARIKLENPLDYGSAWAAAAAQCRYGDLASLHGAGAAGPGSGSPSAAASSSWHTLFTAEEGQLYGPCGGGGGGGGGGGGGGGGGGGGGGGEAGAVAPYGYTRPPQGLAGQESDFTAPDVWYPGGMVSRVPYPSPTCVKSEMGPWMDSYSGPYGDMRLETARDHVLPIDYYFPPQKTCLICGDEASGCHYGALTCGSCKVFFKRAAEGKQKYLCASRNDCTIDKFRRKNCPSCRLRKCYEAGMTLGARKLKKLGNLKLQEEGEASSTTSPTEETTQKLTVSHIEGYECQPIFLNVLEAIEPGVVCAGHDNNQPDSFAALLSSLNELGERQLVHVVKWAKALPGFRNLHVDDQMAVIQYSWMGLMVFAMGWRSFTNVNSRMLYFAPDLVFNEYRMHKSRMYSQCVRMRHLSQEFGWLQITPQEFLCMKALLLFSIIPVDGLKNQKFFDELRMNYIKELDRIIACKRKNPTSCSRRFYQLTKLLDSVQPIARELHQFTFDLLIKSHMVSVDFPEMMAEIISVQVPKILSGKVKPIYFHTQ
In words: Inhibition of radioligand binding to androgen receptor (unknown origin) at 1 uM relative to control.

Series [4] deals with T3, Glucocorticoid receptor (Canis lupus familiaris) (UniProt A0A8C0QLS2).
T3 sequence (whole entry): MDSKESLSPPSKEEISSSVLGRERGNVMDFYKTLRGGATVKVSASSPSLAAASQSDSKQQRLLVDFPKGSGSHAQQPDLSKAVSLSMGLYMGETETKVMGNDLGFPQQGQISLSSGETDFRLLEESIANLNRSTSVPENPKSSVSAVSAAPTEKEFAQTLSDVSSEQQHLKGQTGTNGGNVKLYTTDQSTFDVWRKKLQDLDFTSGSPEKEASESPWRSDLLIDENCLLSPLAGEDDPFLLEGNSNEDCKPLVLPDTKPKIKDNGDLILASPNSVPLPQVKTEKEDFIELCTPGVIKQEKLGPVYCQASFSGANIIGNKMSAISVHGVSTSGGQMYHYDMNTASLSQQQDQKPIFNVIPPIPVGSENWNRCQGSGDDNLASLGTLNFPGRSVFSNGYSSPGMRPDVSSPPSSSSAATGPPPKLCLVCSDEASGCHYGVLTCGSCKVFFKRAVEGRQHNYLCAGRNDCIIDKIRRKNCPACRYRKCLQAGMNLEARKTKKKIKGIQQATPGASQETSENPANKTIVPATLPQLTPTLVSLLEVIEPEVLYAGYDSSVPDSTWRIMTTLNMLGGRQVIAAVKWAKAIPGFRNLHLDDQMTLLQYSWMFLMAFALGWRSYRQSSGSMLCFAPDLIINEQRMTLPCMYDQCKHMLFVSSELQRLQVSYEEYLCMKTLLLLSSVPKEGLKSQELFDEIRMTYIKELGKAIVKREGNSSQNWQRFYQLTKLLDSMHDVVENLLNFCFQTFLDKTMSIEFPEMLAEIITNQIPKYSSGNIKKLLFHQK
In words: (§1) Agonist activity at dog glucocorticoid receptor in primary hepatocytes assessed as induction of tyrosine amino transferase activity measured after 20 hrs. The series is classed as cell-based.

Series [5] deals with T4, Glucocorticoid receptor (Canis lupus familiaris, UniProt A0A8C0QLS2).
T4 sequence (A0A8C0QLS2 whole entry): T3 sequence (whole entry)
The series is described as §1. Type of series: cell-based.

Series [6] has as its target Cytochrome P450 2C9 (Homo sapiens, UniProt P11712). In words: Time-dependent inhibition of CYP2C9 (unknown origin). Type of series: ADME.
Series [7] addresses Cytochrome P450 3A4 (Homo sapiens, UniProt P08684). The series can be described thus: Time-dependent inhibition of CYP3A4 (unknown origin). Type of series: ADME.

The term Ki denotes a dissociation constant, usually derived from enzyme kinetics or from competition with a known ligand. Usually Cmax stands for the highest concentration seen after dosing. One may read the inhibition as the share of the control response that was lost under treatment. For orientation: Emax means the maximal effect, on the per cent scale that the assay sets. As a reminder, the EC50 is the concentration giving half of the maximal effect.

Structures are written as SMILES.

Sequence of Cytochrome P450 2C9 (P11712 whole entry): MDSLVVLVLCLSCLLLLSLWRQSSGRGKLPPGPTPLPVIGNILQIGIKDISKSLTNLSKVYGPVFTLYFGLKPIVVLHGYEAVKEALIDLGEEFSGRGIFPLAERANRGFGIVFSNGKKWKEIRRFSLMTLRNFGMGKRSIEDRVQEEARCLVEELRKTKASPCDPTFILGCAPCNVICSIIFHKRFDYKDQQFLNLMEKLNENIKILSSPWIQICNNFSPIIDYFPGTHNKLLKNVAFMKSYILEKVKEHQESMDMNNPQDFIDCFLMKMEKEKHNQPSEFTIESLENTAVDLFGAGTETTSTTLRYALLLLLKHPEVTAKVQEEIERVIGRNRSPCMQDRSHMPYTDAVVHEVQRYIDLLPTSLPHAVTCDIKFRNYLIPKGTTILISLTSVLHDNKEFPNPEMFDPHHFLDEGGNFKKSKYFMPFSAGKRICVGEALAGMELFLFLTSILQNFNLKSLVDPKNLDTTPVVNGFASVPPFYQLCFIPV
Sequence of Cytochrome P450 3A4 (P08684 whole entry): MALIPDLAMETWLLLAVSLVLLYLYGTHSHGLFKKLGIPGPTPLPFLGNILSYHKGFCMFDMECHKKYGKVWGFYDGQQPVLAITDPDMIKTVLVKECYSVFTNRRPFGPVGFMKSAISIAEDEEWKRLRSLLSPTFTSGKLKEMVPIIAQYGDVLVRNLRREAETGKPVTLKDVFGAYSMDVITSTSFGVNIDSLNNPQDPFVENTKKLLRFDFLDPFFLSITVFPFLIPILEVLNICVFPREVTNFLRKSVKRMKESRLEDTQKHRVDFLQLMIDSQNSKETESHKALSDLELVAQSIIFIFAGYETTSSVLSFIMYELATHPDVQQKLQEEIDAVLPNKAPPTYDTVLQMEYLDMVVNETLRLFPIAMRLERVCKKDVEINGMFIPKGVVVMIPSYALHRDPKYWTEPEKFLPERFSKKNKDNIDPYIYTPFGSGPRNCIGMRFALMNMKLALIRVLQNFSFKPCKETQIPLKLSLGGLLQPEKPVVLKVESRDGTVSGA

As for `Cn1cc(S(=O)(=O)N2CCC3=Cc4c(cnn4-c4ccc(F)cc4)C[C@]3(C(=O)c3cc(C(F)(F)F)ccn3)C2)cn1` [RELACORILANT], the Ki in series [1] stood at 7.2 nM. In series [2], this compound registered a Cmax of 1140 ng/mL. This compound came in with an inhibition at 1 µM in series [3] of under 10%. The Emax in series [4] is 80%. Also, the EC50 in series [5] is over 10000 nM. Moreover, the TDI result in series [6] and in series [7] was “Not Active” throughout.

(Values after ChEMBL document CHEMBL4049426, “Identification of the Clinical Candidate (R)-(1-(4-Fluorophenyl)-6-((1-methyl-1H-pyrazol-4-yl)sulfonyl)-4,4a,5,6,7,8-hexahydro-1H-pyrazolo[3,4-g]isoquinolin-4a-yl)(4-(trifluoromethyl)pyridin-2-yl)methanone (CORT125134): A Selective Glucocorticoid Receptor (GR) Antagonist” (J Med Chem, 2017).)
